“And” between values parts separate entries of the source, which are not always exact repeats. Equal values may be shown once.
How the values were obtained:
[1] = tested on: Respiratory syncytial virus; assay: Antiviral activity against RSV A2 infected in human HEp2 cells assessed as protection against virus-induced cytopathic effect after 5 days by resazurin assay; format: functional, organism-based; conditions: A2, HEp-2, 120 h
In short: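 HEp2 cells seeded at 10^3/well in 5% FBS-DMEM with 2 mM L-glutamine and 1 mM sodium pyruvate one day before infection. RSV A2 added in serum-free DMEM at final MOI 1, with compound added at the same time (final DMSO 0.5%). Incubated 5 days at 37°C/5% CO2. Resazurin then added for 6 h; fluorescence read at 545/590 nm. Percent inhibition per well; IC50 taken from the concentration-response curve.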

[2] = tested on: Respiratory syncytial virus; assay: Antiviral activity against RSV B Washington infected in human HEp2 cells assessed as protection against virus-induced cytopathic effect after 6 days by resazurin assay; format: functional, organism-based; conditions: HEp-2, 144 h
In short: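 HEp2 cells seeded at 10^3/well in 5% FBS-DMEM with glutamine and pyruvate one day before infection. RSV B Washington added in serum-free DMEM at final MOI 0.2, with compound added at the same time (0.5% DMSO final). Incubated 6 days at 37°C/5% CO2. Resazurin added for 6 h; fluorescence read at 545 nm ex / 590 nm em. IC50 taken from the concentration-response curve.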

[3] = tested on: Respiratory syncytial virus; assay: Antiviral activity against RSV A2 infected in human HEp2 cells assessed as protection against virus-induced cytopathic effect at 0.014 uM after 5 days by resazurin assay relative to control; format: functional
[4] = biological target: Vasopressin V1a receptor (Homo sapiens, UniProt P37288); assay: Displacement of [3H] (Arg8)-vasopressin from human vasopressin V1a receptor expressed in CHO cell membranes after 60 mins
[5] = biological target: Vasopressin V2 receptor (Homo sapiens, UniProt P30518); assay: Displacement of [3H] (Arg8)-vasopressin from human vasopressin V2 receptor expressed in CHO cell membranes after 60 mins
Sequence of Vasopressin V2 receptor (P30518 whole entry): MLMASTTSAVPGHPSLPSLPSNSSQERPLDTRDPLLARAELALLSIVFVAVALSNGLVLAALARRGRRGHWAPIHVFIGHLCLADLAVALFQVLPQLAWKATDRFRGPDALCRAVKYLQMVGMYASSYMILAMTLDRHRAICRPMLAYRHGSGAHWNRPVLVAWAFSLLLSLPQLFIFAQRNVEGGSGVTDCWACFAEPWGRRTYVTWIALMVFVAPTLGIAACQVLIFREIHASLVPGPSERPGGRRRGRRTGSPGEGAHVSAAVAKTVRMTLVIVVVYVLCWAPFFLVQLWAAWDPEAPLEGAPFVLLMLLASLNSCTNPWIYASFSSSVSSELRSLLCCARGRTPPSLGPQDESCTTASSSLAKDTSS

Sequence of Vasopressin V1a receptor (P37288 whole entry): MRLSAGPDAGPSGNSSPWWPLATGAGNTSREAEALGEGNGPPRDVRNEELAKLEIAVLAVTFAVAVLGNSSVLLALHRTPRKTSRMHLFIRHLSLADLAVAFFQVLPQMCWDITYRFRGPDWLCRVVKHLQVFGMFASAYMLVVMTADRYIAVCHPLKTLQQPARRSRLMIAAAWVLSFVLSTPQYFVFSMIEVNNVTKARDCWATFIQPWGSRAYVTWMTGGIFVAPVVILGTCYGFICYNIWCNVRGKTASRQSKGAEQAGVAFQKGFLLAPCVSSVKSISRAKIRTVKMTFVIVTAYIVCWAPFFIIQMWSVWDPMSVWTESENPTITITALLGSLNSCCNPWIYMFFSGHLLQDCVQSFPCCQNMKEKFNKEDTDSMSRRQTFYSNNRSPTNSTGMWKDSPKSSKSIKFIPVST

| Structure (SMILES) | IC50 [1] [nM] | IC50 [2] [nM] | Activity [3] [%] | Ki [4] | Ki [5] |
| --- | --- | --- | --- | --- | --- |
| Cc1cnc(N2CC3(CCOCC3)C2)c(C(=O)Nc2ccc(C(=O)N3C[C@@H](C)c4cc(C(=O)Nc5c(C)cccc5F)sc4-c4ccccc43)cc2)c1 | > 14 | > 1370 | 40 | – | – |
| Cc1ccccc1C(=O)Nc1ccc(C(=O)N2CCC(=O)N(C)c3cccc(C)c32)cc1 | – | – | – | 70 nM and 620 nM | 640 nM and 4700 nM |
| Cc1cnc(N2CC3(CCOCC3)C2)c(C(=O)Nc2ccc(C(=O)N3C[C@H](C)c4cc(C(=O)Nc5c(C)cccc5F)sc4-c4ccccc43)cc2)c1 | 0.51 | 15 | – | – | – |
| Cc1cnc(N2CC3(CCOCC3)C2)c(C(=O)Nc2ccc(C(=O)N3c4ccccc4-c4sc(C(=O)Nc5c(F)cccc5F)cc4C[C@@H]3C)cc2)c1 | > 14 | > 1360 | – | – | – |
| Cc1cnc(N2CC3(CCOCC3)C2)c(C(=O)Nc2ccc(C(=O)N3c4ccccc4-c4sc(C(=O)Nc5c(F)cccc5F)cc4C[C@H]3C)cc2)c1 | 0.18 | 9.2 | – | – | – |
| Cc1cnc(N2CC3(CCOCC3)C2)c(C(=O)Nc2ccc(C(=O)N3CC(C)c4cc(C(=O)Nc5c(C)cccc5F)sc4-c4ccccc43)cc2)c1 (racemic) | 1.1 | 17 | – | – | – |
| Cc1cnc(N2CC3(CCOCC3)C2)c(C(=O)Nc2ccc(C(=O)N3c4ccccc4-c4sc(C(=O)Nc5c(F)cccc5F)cc4CC3C)cc2)c1 (racemic) | 0.45 | 13 | – | – | – |
| Cc1cnc(N2CC3(CCOCC3)C2)c(C(=O)Nc2ccc(C(=O)N3CCc4cc(C(=O)Nc5c(C)cccc5F)sc4-c4ccccc43)cc2)c1 [PC-786] | 0.32 | 7.2 | – | – | – |
